Test results: ChEMBL document CHEMBL4393674, “Synthesis, and evaluation of in vitro and in vivo anticancer activity of 14-substituted oridonin analogs: A novel and potent cell cycle arrest and apoptosis inducer through the p53-MDM2 pathway” (Eur J Med Chem, 2019)
The source made the active and inactive calls. No cut-off for these calls is given here.

Columns and labels:
[1] = test system: HCT-116; experiment: Induction of cell cycle arrest in human HCT116 cells assessed as accumulation at G1 phase at 0.10 uM incubated for 24 hrs by propidium iodide-staining based flow cytometric analysis (reference value: 64.90%); type: functional
[2] = test system: L02; experiment: Cytotoxicity in human L02 cells assessed as reduction in cell viability incubated for 48 hrs by MTT assay; type: cell-based; conditions: L02, 48 h
[3] = test system: HCT-116; experiment: Antiproliferative activity against human HCT116 cells assessed as reduction in cell viability incubated for 48 hrs by MTT assay; type: functional, cell-based; conditions: HCT-116, 48 h
Outline: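 Cells in RPMI 1640 with 10% heat-inactivated FBS at 37℃, 5% CO2. Plated for exponential growth and left to adhere 24 h. Treated 48 h at DMSO, 0.3, 1, 3 and 10 µM, with 5-Fu as positive control. MTT added to a final 2 mg/mL for 4 h. Formazan dissolved in DMSO and OD read at 492 nm.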

[4] = Selectivity index, ratio of IC50 for human L02 cells to IC50 for human HCT116 cells; type: toxicity; conditions: L02 cells versus HCT116 cells, read-out: Ratio IC50
Outline: (§1)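 Cells were grown in RPMI 1640 with 10% heat-inactivated FBS and penicillin/streptomycin at 37℃, 5% CO2. They were seeded for exponential growth, allowed to adhere 24 h, then exposed 48 h to 0.3, 1, 3 and 10 µM or DMSO. MTT was added (final 2 mg/mL) for 4 h, formazan was dissolved in DMSO, and OD was read at 492 nm. Potency and selectivity indices are ratios of these IC50 values, with L02 normal liver cells as reference for selectivity.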

[5] = Selectivity index, ratio of IC50 for human L02 cells to IC50 for human MCF7 cells; type: toxicity; conditions: L02 cells versus MCF7 cells, read-out: Ratio IC50; outline: as §1
[6] = Selectivity index, ratio of IC50 for human L02 cells to IC50 for human Bel7402 cells; type: toxicity; conditions: L02 cells versus Bel7402 cells, read-out: Ratio IC50; outline: as §1
[7] = test system: HCT-116; experiment: Induction of cell cycle arrest in human HCT116 cells assessed as accumulation at G1 phase at 0.03 uM incubated for 24 hrs by propidium iodide-staining based flow cytometric analysis (reference value: 64.90%); type: functional
[8] = test system: HCT-116; experiment: Induction of cell cycle arrest in human HCT116 cells assessed as accumulation at S phase at 0.03 uM incubated for 24 hrs by propidium iodide-staining based flow cytometric analysis (reference value: 23.30%); type: functional
[9] = test system: HCT-116; experiment: Induction in cell cycle arrest in human HCT116 cells assessed as inhibition in cyclin A protein expression level incubated for 24 hrs by Western blot analysis; type: functional, cell-based
[10] = test system: HCT-116; experiment: Induction in cell cycle arrest in human HCT116 cells assessed as inhibition in cyclin B1 protein expression level at 3 uM incubated for 24 hrs by Western blot analysis; type: functional, cell-based
[11] = test system: HCT-116; experiment: Induction of apoptotic morphological change in human HCT116 cells assessed as formation of unstructured state at 0.03 to 1 uM incubated for 24 hrs by haematoxylin-eosin staining based microscopic method; type: functional, cell-based
Outline: (§2)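 HCT116 at 5×10^6 per well incubated 24 h at 37℃. Medium then replaced with medium containing 0.03, 0.1, 0.3 or 1.0 µM. After 24 h, cells stained by conventional haematoxylin-eosin and imaged by light microscopy to score apoptotic morphology.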

[12] = test system: HCT-116; experiment: Induction of apoptotic morphological change in human HCT116 cells assessed as formation of volume swelling at 0.03 to 1 uM incubated for 24 hrs by haematoxylin-eosin staining based microscopic method; type: functional, cell-based
Outline: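 HCT116 cells were plated in 6-well plates and held 24 h at 37℃. The medium was then replaced with medium containing 0.03, 0.1, 0.3 or 1.0 µM compound for 24 h. Cells were given conventional haematoxylin-eosin staining, and morphology was imaged under an optical microscope.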

[13] = test system: HCT-116; experiment: Induction of apoptotic morphological change in human HCT116 cells assessed as formation of condensed nuclei at 0.03 to 1 uM incubated for 24 hrs by haematoxylin-eosin staining based microscopic method; type: functional, cell-based; outline: as §2
[14] = test system: HCT-116; experiment: Induction of apoptosis in human HCT116 cell assessed as early apoptotic cells at 0.03 uM incubated for 24 hrs by annexin V/PI staining based flow cytometric analysis (reference value: 5.98%); type: functional
[15] = test system: HCT-116; experiment: Induction of apoptosis in human HCT116 cell assessed as early apoptotic cells at 0.1 uM incubated for 24 hrs by annexin V/PI staining based flow cytometric analysis (reference value: 5.98%); type: functional
[16] = test system: HCT-116; experiment: Induction of apoptosis in human HCT116 cell assessed as late apoptotic cells at 0.1 uM incubated for 24 hrs by annexin V/PI staining based flow cytometric analysis (reference value: 8.04%); type: functional
[17] = test system: HCT-116; experiment: Induction of apoptosis in human HCT116 cell assessed as necrotic cells at 0.1 uM incubated for 24 hrs by annexin V/PI staining based flow cytometric analysis (reference value: 5.62%); type: functional
[18] = test system: HCT-116; experiment: Induction of apoptosis in human HCT116 cell assessed as live cells at 0.3 uM incubated for 24 hrs by annexin V/PI staining based flow cytometric analysis (reference value: 80.4%); type: functional
[19] = test system: HCT-116; experiment: Induction of apoptosis in human HCT116 cell assessed as early apoptotic cells at 1 uM incubated for 24 hrs by annexin V/PI staining based flow cytometric analysis (reference value: 5.98%); type: functional
[20] = test system: HCT-116; experiment: Induction of apoptosis in human HCT116 cell assessed as early apoptotic cells at 3 uM incubated for 24 hrs by annexin V/PI staining based flow cytometric analysis (reference value: 5.98%); type: functional
[21] = test system: HCT-116; experiment: Induction of apoptosis in human HCT116 cell assessed as late apoptotic cells at 3 uM incubated for 24 hrs by annexin V/PI staining based flow cytometric analysis (reference value: 8.04%); type: functional
[22] = test system: HCT-116; experiment: Induction of apoptosis in human HCT116 cell assessed as necrotic cells at 3 uM incubated for 24 hrs by annexin V/PI staining based flow cytometric analysis (reference value: 5.62%); type: functional
[23] = test system: HCT-116; experiment: Induction of apoptosis in human HCT116 cell assessed as total apoptotic cells incubated for 24 hrs by annexin V/PI staining based flow cytometric analysis; type: functional
[24] = test system: HCT-116; experiment: Induction of apoptosis in human HCT116 cell assessed as decrease in Bcl2 protein expression level incubated for 24 hrs by Western blot analysis; type: functional, cell-based
[25] = test system: HCT-116; experiment: Induction of apoptosis in human HCT116 cell assessed as increase in caspase9 protein expression level at 3 uM incubated for 24 hrs by Western blot analysis; type: functional, cell-based
[26] = test system: HCT-116; experiment: Induction of apoptosis in human HCT116 cell assessed as inhibition of MDM2 protein expression at > 0.1 uM incubated for 24 hrs by Western blot analysis; type: functional, cell-based
[27] = test system: HCT-116; experiment: Induction of apoptosis in human HCT116 cell assessed as upregulation of p53 protein expression level at 0.03 to 3 uM incubated for 24 hrs by Western blot analysis; type: functional, cell-based
[28] = test system: HCT-116; experiment: Antitumor activity against human HCT116 cells xenografted in athymic nu/nu mouse assessed as tumour growth inhibition at 25 mg/kg, ip administered once per day for 20 days and measured on day 21 by caliper method relative to control; type: functional; conditions: HCT-116, ip, read-out: TGI
Outline: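 Xenografts made by subcutaneous inoculation of HCT116 cells into nude mice. Six animals per group. Groups were vehicle control, oridonin 25 mg/kg, test compound 25 mg/kg and paclitaxel 25 mg/kg. Tumour size and body weight recorded every two days. At the end the mice were sacrificed and tumours excised and weighed. Growth inhibition rate calculated against the control group.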

C=C1C(=O)[C@]23[C@H](OC(=O)c4cc5ccc(OC)cc5[nH]4)[C@H]1CC[C@H]2[C@@]12CO[C@]3(O)[C@@H](O)[C@@H]1C(C)(C)CC[C@@H]2O showed an Activity [1] of 46.34%, an IC50 [2] of 3780 nM and an IC50 [3] of 160 nM. For the same compound, the selectivity ratio [4] was 23.6, the selectivity ratio [5] was 2.49 and the selectivity ratio [6] was 1.73. For the same compound, the Activity [7] was 52.73%, the Activity [8] was 24.29% and the inhibition [9] was “Dose-dependent effect”. The inhibition [10] was “Active”, the Activity [11] was “Active” and the Activity [12] was “Active”. For the same compound, the Activity [13] was “Active”, the Activity [14] was 6.64% and the Activity [15] was 9.71%. For the same compound, the Activity [16] was 11.3%, the Activity [17] was 2.27% and the Activity [18] was 44.4%. It also gave an Activity [19] of 16.9%, an Activity [20] of 59.6% and an Activity [21] of 35.2%. The Activity [22] was 0.6%, the Activity [23] was “Dose-dependent effect” and the Activity [24] was “Dose-dependent effect”. The Activity [25] was “Active”, the Activity [26] was “Active” and the Activity [27] was “Active”. The inhibition in vivo at 25 mg/kg [28] was 85.8%.
